In one data set the test system is P388. Put plainly: Cytotoxicity against mouse P388 cells after 72 hrs by MTT assay. It counts as functional, cell-based. An outline of the steps:
(§1)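 MTT read-out on HL-60 and P-388 cells, run to earlier published protocols, with pseudolaric acid B as the positive control; IC50 values reported.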
On the technique in general: Formazan colour is commonly taken as a measure of viable cells.

For a further data set, the system named is HMEC. Put plainly: Cytotoxicity against human HMEC cells after 72 hrs by sulforhodamine B assay. Format: cell-based. Conditions: for Activity: human, hmec. An outline of the steps:
(§2)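 SRB staining on A-549, BEL-7402 and HMEC (human microvascular endothelial) cells, run to earlier published protocols, with pseudolaric acid B as the positive control; IC50 values reported.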
A general note: Sulforhodamine B stains cellular protein and so reports cell mass.

A further data set relates to Bel-7402. The data set is described as follows: Cytotoxicity against human Bel7402 cells after 72 hrs by sulforhodamine B assay. Format: functional, cell-based. An outline of the steps:
as §2

A further data set has as its system HL-60. The data set is described as follows: Cytotoxicity against human HL60 cells after 72 hrs by MTT assay. It counts as functional, cell-based. An outline of the steps:
as §1

In a further data set the test system is A549. Put plainly: Cytotoxicity against human A549 cells after 72 hrs by sulforhodamine B assay. Format: functional, cell-based. An outline of the steps:
as §2

Active and inactive are the calls of the source. The rule behind the calls is not given here.

Take `CC[C@@]1(O)CC[C@@]2(CO1)[C@H]1CCC3=C4[C@H](C[C@@H]3O)[C@H](C(=O)OC)C[C@@]42CN(C)C1`: the result with P388, with Bel-7402, in the data set on HL-60 and in the data set with A549 was inactive. Besides, the Activity entry in the data set with HMEC was “Non-toxic”.

In the case of `COC(=O)CC[C@]12C3=CCC[C@@H]3CC[C@@H]3C=N[C@@H]1[C@@H](C(C)C)CC[C@@]32C` [DAPHNEZOMINE L METHYL ESTER], the result in the data set with P388, with Bel-7402, in the data set with HL-60 and in the data set on A549 was inactive. In addition, the Activity entry with HMEC is on record as “Non-toxic”.

One may read the IC50 as the point on the concentration scale where inhibition reaches its midpoint. A lower IC50 goes with greater potency. As to `CC(=O)O[C@@H]1CC[C@@]2(C)O[C@@H](O)[C@@]1(C)C2CC[C@@]12[C@@H]3NC4C(CC[C@@]45CCC[C@H]51)[C@]2(C)CC[C@@H]3C(C)C` (stereo not given in full) [DAPHNILONGERIDINE], the concentration for half-maximal inhibition (IC50) was found to be 2.4 µM in the data set with P388 (P388, 72 h); 2.7 µM in the data set on HMEC (Homo sapiens, HMEC); 9.7 µM in the data set on Bel-7402 (Bel-7402, 72 h); 9.5 µM in the data set on HL-60 (HL-60, 72 h). The result in the data set with A549 was inactive.

`CC(C)[C@H]1CC[C@@]2(C)[C@@H]3C[C@@H](O)[C@]45CCC[C@H]4[C@@]2(CCC(=O)[C@]2(C)CO[C@]4(C)CCC2O4)[C@@H]1N5C3` [HYDROXYCODAPHNIPHYLLINE]: the result in the data set on P388, in the data set with Bel-7402, in the data set on HL-60 and in the data set on A549 was inactive. For the same molecule, the Activity entry in the data set with HMEC is given as “Non-toxic”.

As for `COC(=O)[C@@H]1C[C@@]23C(=O)[C@@H]4C[C@H]5N(C[C@@H](CCC6=C2[C@@H]1CC6)[C@]53COC(C)=O)C[C@H]4C` [SUBDAPHNIDINE A], the result with P388, in the data set on Bel-7402, in the data set with HL-60 and in the data set on A549 was inactive. In addition, the Activity entry in the data set with HMEC is on record as “Non-toxic”.

(Values after ChEMBL document CHEMBL1154265, “Alkaloids from the leaves of Daphniphyllum subverticillatum” (J Nat Prod, 2009).)
